# Reference: ChEMBL document CHEMBL4811233, “Synthesis, Structure-Activity Relationships, and Antiviral Activity of Allosteric Inhibitors of Flavivirus NS2B-NS3 Protease” (J Med Chem, 2021)
# Tested on: U-87 MG
# Assay: Cytotoxicity against human U87 cells assessed as inhibition of proliferation at 10 uM by MTT assay
# Format: cell-based
# Conditions: u-87mg atcc
row,Compound,Activity
1,N#Cc1cc(-c2nc(OCC3CCNCC3)cnc2-c2ccc(CN)cc2)ccc1-c1ccoc1,Non-Toxic
2,NCc1ccc(-c2ncc(OCC3CCNCC3)nc2-c2ccc(C(=O)N3CCOCC3)cc2)cc1,Non-Toxic
3,NCc1ccc(-c2ncc(OCC3CCNCC3)nc2-c2cccc(C3CCOC3)c2)cc1 (stereo not given),Non-Toxic
4,NCc1ccc(-c2ncc(OCC3CCNCC3)nc2-c2ccc(C3CCCCC3)cc2)cc1,Non-Toxic
5,Cc1cc(-c2ccoc2)ccc1-c1nc(OCC2CCNCC2)cnc1-c1ccc(CN)cc1,Non-Toxic
6,NCc1ccc(-c2ncc(OCC3CCNCC3)nc2-c2ccc(-c3ccoc3)cc2F)cc1,Non-Toxic
7,NCc1ccc(-c2ncc(OCC3CCNCC3)nc2-c2ccc(-c3ccoc3)cc2CO)cc1,Non-Toxic
8,NCc1ccc(-c2ncc(OCC3CCNCC3)nc2-c2ccc(C3CCNCC3)cc2)cc1,Non-Toxic
9,NCc1ccc(-c2ncc(OCC3CCNCC3)nc2-c2ccc(N3CCCCC3)cc2)cc1,Non-Toxic
10,NCc1ccc(-c2ncc(OCC3CCNCC3)nc2-c2ccc(N3CCOCC3)cc2)cc1,Non-Toxic
11,NCc1ccc(-c2ncc(OCC3CCNCC3)nc2-c2ccc(C3=CCNCC3)cc2)cc1,Non-Toxic
12,NCc1ccc(-c2ncc(OCC3CCNCC3)nc2-c2ccc(C(=O)N3CCCCC3)cc2)cc1,Non-Toxic
13,NCc1ccc(-c2ncc(OCC3CCNCC3)nc2-c2ccc(C(=O)N3CCCC3)cc2)cc1,Non-Toxic
14,COc1cc(-c2nc(OCC3CCNCC3)cnc2-c2ccc(CN)cc2)ccc1-c1ccoc1,Non-Toxic
15,NCc1ccc(-c2ncc(OCC3CCNCC3)nc2-c2ccc(N3CCCC3)cc2)cc1,Non-Toxic
16,NCc1ccc(-c2ncc(OCC3CCNCC3)nc2-c2ccc(C3CCOC3)cc2)cc1 (stereo not given),Non-Toxic
17,COc1cc(-c2ccoc2)ccc1-c1nc(OCC2CCNCC2)cnc1-c1ccc(CN)cc1,Non-Toxic

# Tested on: Vero
# Assay: Cytotoxicity against African green monkey Vero cells assessed as inhibition of proliferation at 10 uM by MTT assay
# Format: cell-based
# Conditions: chlorocebus sabaeus
row,Compound,Activity
1,N#Cc1cc(-c2nc(OCC3CCNCC3)cnc2-c2ccc(CN)cc2)ccc1-c1ccoc1,Non-Toxic
2,NCc1ccc(-c2ncc(OCC3CCNCC3)nc2-c2ccc(C(=O)N3CCOCC3)cc2)cc1,Non-Toxic
3,NCc1ccc(-c2ncc(OCC3CCNCC3)nc2-c2cccc(C3CCOC3)c2)cc1 (stereo not given),Non-Toxic
4,NCc1ccc(-c2ncc(OCC3CCNCC3)nc2-c2ccc(C3CCCCC3)cc2)cc1,Non-Toxic
5,Cc1cc(-c2ccoc2)ccc1-c1nc(OCC2CCNCC2)cnc1-c1ccc(CN)cc1,Non-Toxic
6,NCc1ccc(-c2ncc(OCC3CCNCC3)nc2-c2ccc(-c3ccoc3)cc2F)cc1,Non-Toxic
7,NCc1ccc(-c2ncc(OCC3CCNCC3)nc2-c2ccc(-c3ccoc3)cc2CO)cc1,Non-Toxic
8,NCc1ccc(-c2ncc(OCC3CCNCC3)nc2-c2ccc(C3CCNCC3)cc2)cc1,Non-Toxic
9,NCc1ccc(-c2ncc(OCC3CCNCC3)nc2-c2ccc(N3CCCCC3)cc2)cc1,Non-Toxic
10,NCc1ccc(-c2ncc(OCC3CCNCC3)nc2-c2ccc(N3CCOCC3)cc2)cc1,Non-Toxic
11,NCc1ccc(-c2ncc(OCC3CCNCC3)nc2-c2ccc(C3=CCNCC3)cc2)cc1,Non-Toxic
12,NCc1ccc(-c2ncc(OCC3CCNCC3)nc2-c2ccc(C(=O)N3CCCCC3)cc2)cc1,Non-Toxic
13,NCc1ccc(-c2ncc(OCC3CCNCC3)nc2-c2ccc(C(=O)N3CCCC3)cc2)cc1,Non-Toxic
14,COc1cc(-c2nc(OCC3CCNCC3)cnc2-c2ccc(CN)cc2)ccc1-c1ccoc1,Non-Toxic
15,NCc1ccc(-c2ncc(OCC3CCNCC3)nc2-c2ccc(N3CCCC3)cc2)cc1,Non-Toxic
16,NCc1ccc(-c2ncc(OCC3CCNCC3)nc2-c2ccc(C3CCOC3)cc2)cc1 (stereo not given),Non-Toxic
17,COc1cc(-c2ccoc2)ccc1-c1nc(OCC2CCNCC2)cnc1-c1ccc(CN)cc1,Non-Toxic

# Molecular target: Nonstructural protein 3 (Zika virus, UniProt A0A024AXB9)
# Sequence (A0A024AXB9 whole entry, the tested form may be a part): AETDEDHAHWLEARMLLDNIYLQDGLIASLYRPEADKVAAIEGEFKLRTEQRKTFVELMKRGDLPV
# Assay: Inhibition Zika virus NS2B (47 to 95 residues)/NS3 (1 to 170 residues) protease expressed in Escherichia coli BL21 using 7-amino-4-methylcoumarin as substrate by fluorescence assay
# Conditions: not given
# Summary of the method: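 Single-chain NS2B(47–95)–Gly4-Ser-Gly4–NS3(1–170) enzyme at 1 nM in 20 mM HEPES pH 7.3 with 0.05% Triton X-100. Compound (1 nM–10 µM, triplicate) is preincubated 10 min before adding Bz-Nle-Lys-Lys-Arg-AMC at 20 µM. Fluorescence (Ex 360/Em 460 nm) is read every 30 s. IC50 comes from dose-response fitting of initial velocities, 3 independent experiments with SD.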
row,Compound,IC50 [µM]
1,CN(C)Cc1ccc(-c2nc(OCC3CCNCC3)cnc2-c2cccnc2)cc1,9.9
2,CN(C)Cc1ccc(-c2nc(OCC3CCNCC3)cnc2-c2ccc(-c3ccoc3)cc2)cc1,1.8
3,NCc1ccc(-c2ncc(OCCC3CCNCC3)nc2-c2ccc(-c3ccoc3)cc2)cc1,1.3
4,CN(C)Cc1ccc(-c2nc(OCC3CCNCC3)cnc2-c2ccc(O)cc2)cc1,20.5
5,N#Cc1cc(-c2nc(OCC3CCNCC3)cnc2-c2ccc(CN)cc2)ccc1-c1ccoc1,1.8
6,Ic1ccc(-c2ncc(OCCCC3CCNCC3)nc2-c2ccc(I)cc2)cc1,> 10
7,NCc1ccc(-c2nc(OCC3CCNCC3)c3nccn3c2-c2ccc(CN)cc2)cc1,9.3
8,NCc1ccc(-c2ncc(OCC3CCNCC3)nc2-c2ccc(-n3cc(CO)nn3)cc2)cc1,> 10
9,NCc1ccc(-c2ncc(OCC3CCNCC3)nc2-c2ccc(C(=O)N3CCOCC3)cc2)cc1,> 10
10,NCc1ccc(-c2ncc(OCC3CCNCC3)nc2-c2cccc(C3CCOC3)c2)cc1 (stereo not given),> 10
11,Cc1cc(CN)ccc1-c1ncc(OCC2CCNCC2)nc1-c1ccc(-c2ccoc2)cc1,2.6
12,NCc1ccc(-c2nc(N3CC[C@H](N)C3)c3nccn3c2-c2ccc(CN)cc2)cc1,19.3
13,NCc1ccc(-c2ncc(OCC3CCNCC3)nc2-c2ccc(C3CCCCC3)cc2)cc1,16.2
14,Cc1cc(-c2ccoc2)ccc1-c1nc(OCC2CCNCC2)cnc1-c1ccc(CN)cc1,17.1
15,NCc1ccc(-c2ncc(OCC3CCNCC3)nc2-c2ccc(CN)c(F)c2)cc1,> 50
16,NCc1ccc(-c2ncc(OCC3CCNCC3)nc2-c2ccc(CN)cc2)cc1,0.62
17,COc1cc(-c2ncc(OCC3CCNCC3)nc2-c2ccc(-c3ccsc3)cc2)ccc1C(N)=O,4.7
18,NCCCOc1cnc(-c2ccc(CN)cc2)c(-c2ccc(-c3ccoc3)cc2)n1,1.3
19,CNCCOc1cnc(-c2ccc(CN)cc2)c(-c2ccc(-c3ccoc3)cc2)n1,2.1
20,NCc1ccc(-c2ncc(OCC3CCNCC3)nc2-c2ccc(-c3ccoc3)cc2F)cc1,8.4
21,NCc1ccc(-c2ncc(OC3CCNCC3)nc2-c2ccc(-c3ccoc3)cc2)cc1,1.6

row,Compound,IC50 [µM]
1,NCc1ccc(-c2ncc(OCC3CCNCC3)nc2-c2ccc(-c3ccoc3)cc2CO)cc1,> 10
2,NCc1ccc(-c2ncc(OCCC3CCNCC3)nc2-c2ccc(CN)cc2)cc1,> 10
3,NCc1cccc(-c2ncc(OCC3CCNCC3)nc2-c2ccc(-c3ccoc3)cc2)c1,2.9
4,CN(C)Cc1ccc(-c2ncc(OCC3CCNCC3)nc2-c2ccc(-c3ccoc3)cc2)cc1,6.1
5,NCc1ccc(-c2nc(N3CCC[C@@H](N)C3)c3nccn3c2-c2ccc(CN)cc2)cc1,3.5
6,ONCc1ccc(-c2ncc(OCC3CCNCC3)nc2-c2ccc(-c3ccoc3)cc2)cc1,1.2
7,COc1cc(CN)ccc1-c1nc(OCC2CCNCC2)cnc1-c1ccncc1,3.5
8,NCc1ccc(-c2ccc(NCC3CCNCC3)nc2-c2ccc(CN)cc2)cc1,3.7
9,OCc1ccc(-c2ncc(OCCC3CCNCC3)nc2-c2ccc(CO)cc2)cc1,2.1
10,NC(=O)c1ccc(-c2ncc(OCC3CCNCC3)nc2-c2ccc(-c3ccoc3)cc2)cc1F,2.3
11,NCc1ccc(-c2ncc(OCC3CCNCC3)nc2-c2cccc3[nH]cnc23)cc1,1.6
12,Cc1noc(C)c1-c1nc(OCC2CCNCC2)cnc1-c1ccc(CN)cc1,11.1
13,NCc1ccc(-c2ncc(OCC3CCNCC3)nc2-c2ccc(-n3ccnn3)cc2)cc1,> 10
14,CC(=O)OCc1ccc(-c2ncc(OCC3CCNCC3)nc2-c2ccc(COC(C)=O)cc2)cc1,> 10
15,CC(=O)NCc1ccc(-c2ncc(OCC3CCNCC3)nc2-c2ccc(CN)cc2)cc1,30
16,NCc1ccc(-c2ncc(OCC3CCNCC3)nc2-c2ccc(C3CCNCC3)cc2)cc1,3.1
17,c1cc(-c2ccc(-c3ncc(OCC4CCNCC4)nc3-c3ccc(-c4ccoc4)cc3)cc2)co1,1
18,NCc1ccc(-c2nc(OCC3CCNCC3)cnc2-c2ccncc2)cc1,0.32
19,Ic1ccc(-c2ncc(OCC3CCNCC3)nc2-c2ccc(I)cc2)cc1,0.52
20,CN(C)Cc1ccc(-c2ncc(OCC3CCNCC3)nc2-c2ccc(CN(C)C)cc2)cc1,0.39
21,NCc1ccc(-c2ncc(OCC3CCNCC3)nc2-c2ccc(N3CCCCC3)cc2)cc1,> 10

row,Compound,IC50 [µM]
1,NCc1ccc(-c2ncc(NCC3CCNCC3)nc2-c2ccc(-c3ccoc3)cc2F)cc1,2.3
2,NCc1ccc(-c2nc(OCC3CCNCC3)cnc2-c2ccc(O)cc2)cc1,8.1
3,OCc1ccc(-c2ncc(OCC3CCNCC3)nc2-c2ccc(CO)cc2)cc1,0.51
4,NCc1ccc(-c2nc(N)c(OCC3CCNCC3)nc2-c2ccc(CN)cc2)cc1,2.1
5,NCc1ccc(-c2ncc(OCC3CCNCC3)nc2-c2ccc(N3CCOCC3)cc2)cc1,> 10
6,NCc1ccc(-c2ncc(OCC3CCNCC3)nc2-c2ccc(C3=CCNCC3)cc2)cc1,2.9
7,NCc1ccc(-c2ncc(OCC3CCNCC3)nc2-c2ccc(C(=O)N3CCCCC3)cc2)cc1,3.5
8,NCc1ccc(-c2ncc(OCC3CCNCC3)nc2-c2ccc(C(=O)N3CCCC3)cc2)cc1,13
9,NCc1ccc(-c2nc(OCCC3CCNCC3)cnc2-c2ccncc2)cc1,1.7
10,NCc1ccc(-c2ncc(OCCN3CCNCC3)nc2-c2ccc(CN)cc2)cc1,> 10
11,COc1cc(-c2nc(OCC3CCNCC3)cnc2-c2ccc(CN)cc2)ccc1-c1ccoc1,8
12,NCc1ccc(-c2nc(OCCN3CCNCC3)cnc2-c2ccc(-c3ccoc3)cc2)cc1,1.8
13,NCc1ccc(-c2ncc(OCC3CCNCC3)nc2-c2ccc(N3CCCC3)cc2)cc1,2.5
14,CC(=O)NCc1ccc(-c2ncc(OCC3CCNCC3)nc2-c2ccc(CNC(C)=O)cc2)cc1,> 10
15,Cc1noc(C)c1-c1ccc(-c2nc(OCC3CCNCC3)cnc2-c2ccc(CN)cc2)cc1,> 10
16,NCc1ccc(-c2ncc(OCC3CCNCC3)nc2-c2ccc(C3CCOC3)cc2)cc1 (stereo not given),0.59
17,NCc1ccc(-c2ncc(OCc3ccccc3)nc2-c2ccc(-c3ccoc3)cc2)cc1,3.2
18,COc1cc(-c2ccoc2)ccc1-c1nc(OCC2CCNCC2)cnc1-c1ccc(CN)cc1,1.9
19,NCc1ccc(-c2ncc(NCC3CCNCC3)nc2C(=O)Nc2ccc(-c3ccoc3)cc2)cc1,1.1
